The results in this text go back to ChEMBL document CHEMBL2163237, “Molecular determinants of selectivity and efficacy at the dopamine D3 receptor” (J Med Chem, 2012).

For orientation: Emax means the size of the effect at its maximum, as opposed to the concentration needed. By Ki is commonly meant a measure of affinity in units of concentration, obtained from inhibition or displacement.

Assay [1] deals with T1, D(3) dopamine receptor (Homo sapiens, UniProt P35462). Put plainly: Partial agonist activity at human D3 receptor expressed in HEK293T cells coexpressing GalphaoA-91-Rluc8 and mVenus-Gbeta1gamma2 after 2 mins by bioluminescence resonance energy transfer assay relative to dopamine. In kind it is functional, cell-based. The following applies: HEK-293T. In short, it runs like this:
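Human D3R transiently co-transfected (PEI) into HEK-293T cells with GαoA-RLuc8 and split-mVenus Gβ1/Gγ2; assayed ~48 h post-transfection. Cells in PBS/0.1% glucose at room temperature (40 µg protein/well), coelenterazine h 5 µM for 8 min, ligand for 2 min; BRET1 ratio 510–540/485 nm.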

In assay [2] the target is T1, D(3) dopamine receptor. Briefly: Displacement of [125I]IABN from human D3 receptor expressed in HEK293 cells after 60 mins by gamma counting analysis. The assay is classed as cell-based. A digest of the protocol: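 Competitor spanned 5 orders of magnitude. Nonspecific binding defined with 15 µM (+)-butaclamol. Filtration with cold wash, then gamma counting. Single-site IC50 converted to Ki by Cheng-Prusoff. Mean of ≥3 independent experiments.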
On the technique in general: In a radioligand displacement assay an active substance lowers the binding of a labelled ligand.

The species entered for another assay is Homo sapiens. Briefly: Selectivity ratio of Ki for human D2L receptor to Ki for human D3 receptor.
The target of the next assay is D(2) dopamine receptor (Homo sapiens, UniProt P14416). Put plainly: Displacement of [125I]IABN from human D2L receptor expressed in HEK293 cells after 60 mins by gamma counting analysis. In kind it is cell-based. A digest of the protocol: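 Competitor spanned 5 orders of magnitude. Filtration with cold wash, then gamma counting. Single-site IC50 converted to Ki by Cheng-Prusoff. Mean of ≥3 independent experiments.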
Sequence of D(2) dopamine receptor (P14416 whole entry): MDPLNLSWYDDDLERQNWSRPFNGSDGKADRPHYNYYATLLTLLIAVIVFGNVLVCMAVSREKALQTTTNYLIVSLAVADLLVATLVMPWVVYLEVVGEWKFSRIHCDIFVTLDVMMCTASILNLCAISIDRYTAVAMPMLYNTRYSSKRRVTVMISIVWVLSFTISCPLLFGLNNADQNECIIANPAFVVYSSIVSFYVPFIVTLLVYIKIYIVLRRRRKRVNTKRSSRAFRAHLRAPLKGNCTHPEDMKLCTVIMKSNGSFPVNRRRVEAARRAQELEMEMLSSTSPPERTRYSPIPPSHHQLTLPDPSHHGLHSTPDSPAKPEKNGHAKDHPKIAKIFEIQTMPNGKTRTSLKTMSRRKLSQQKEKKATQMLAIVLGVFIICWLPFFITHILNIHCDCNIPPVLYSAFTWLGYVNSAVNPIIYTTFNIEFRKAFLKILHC

T1 sequence (P35462 whole entry): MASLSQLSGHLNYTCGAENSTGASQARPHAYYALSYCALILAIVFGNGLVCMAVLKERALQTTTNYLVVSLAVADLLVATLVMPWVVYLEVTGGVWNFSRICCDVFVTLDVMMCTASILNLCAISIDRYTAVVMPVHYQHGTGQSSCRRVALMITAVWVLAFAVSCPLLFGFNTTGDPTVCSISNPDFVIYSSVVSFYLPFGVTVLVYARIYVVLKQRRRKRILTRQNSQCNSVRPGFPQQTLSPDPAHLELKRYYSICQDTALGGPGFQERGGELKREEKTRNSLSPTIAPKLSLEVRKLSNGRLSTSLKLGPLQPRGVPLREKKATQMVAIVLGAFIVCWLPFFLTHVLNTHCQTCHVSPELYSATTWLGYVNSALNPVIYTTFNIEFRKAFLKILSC

In turn, `O=C(NCCCCN1CCN(c2cccc(Cl)c2Cl)CC1)c1cc2ccccc2[nH]1` registered an Emax on D(3) dopamine receptor [1] of 16%. Besides, the Ki on D(3) dopamine receptor [2] was 0.0014 µM.

With `COc1ccccc1N1CCN(C)CC1`, in the assay listed under Homo sapiens, the Ratio Ki turned out to be 0.45. The Ki at D(3) dopamine receptor [2] came to 0.59 µM; at D(2) dopamine receptor it was 0.265 µM.

Turning to `CCC(=O)NCCCCN1CCN(c2ccccc2OC)CC1`, the Ratio Ki in the assay filed under Homo sapiens was 2.18. The Ki came out at 0.0386 µM on D(3) dopamine receptor [2] and 0.084 µM at D(2) dopamine receptor.

Consider `CCCCNC(=O)c1cc2ccccc2[nH]1`, for which the Ki on D(3) dopamine receptor [2] is 21.5 µM.

For the molecule `CCCCN1CCN(c2ccccc2OC)CC1`, the Ratio Ki in the assay filed under Homo sapiens was found to be 0.86. Moreover, the Ki on D(3) dopamine receptor [2] was 0.0239 µM; at D(2) dopamine receptor, 0.0206 µM.

As for `Clc1cccc(N2CCNCC2)c1Cl`, the Ratio Ki in the assay filed under Homo sapiens was found to be 0.69. Moreover, the figures for the Ki at D(3) dopamine receptor [2] and at D(2) dopamine receptor were 0.197 µM and 0.137 µM, respectively.

Consider `CCCN1CCN(c2cccc(Cl)c2Cl)CC1`, for which, in the assay listed under Homo sapiens, the Ratio Ki stood at 0.82. Also, the Ki at D(3) dopamine receptor [2] was 0.0063 µM; at D(2) dopamine receptor it was 0.0052 µM.

Take `CN1CCN(c2cccc(Cl)c2Cl)CC1`: the Ratio Ki in the assay listed under Homo sapiens turned out to be 0.84. The Ki on D(3) dopamine receptor [2] stood at 0.0546 µM; on D(2) dopamine receptor, 0.0459 µM.

Turning to `CCC(=O)NCCCCN1CCN(c2cccc(Cl)c2Cl)CC1`, the Ratio Ki in the assay filed under Homo sapiens came to 3.25. Moreover, the Ki on D(3) dopamine receptor [2] turned out to be 0.0048 µM; at D(2) dopamine receptor, 0.0156 µM.

On to `O=C(NCC[C@@H](O)CN1CCN(c2cccc(Cl)c2Cl)CC1)c1cc2ccccc2[nH]1`, for which, at D(3) dopamine receptor [1], the Emax was 20.6%.

Consider `COc1ccccc1N1CCN(CCCCNC(=O)c2cc3ccccc3[nH]2)CC1`, for which, at D(3) dopamine receptor [1], the Emax was 8.38%.

For the molecule `OCCN1CCN(c2cccc(Cl)c2Cl)CC1`, the Ratio Ki in the assay filed under Homo sapiens turned out to be 1.75. Further, the results for the Ki at D(3) dopamine receptor [2] and at D(2) dopamine receptor were 0.0363 µM and 0.0637 µM, respectively.

For `CCCCN1CCN(c2cccc(Cl)c2Cl)CC1`, the Ratio Ki in the assay listed under Homo sapiens amounted to 1.79. Besides, the Ki came to 0.0019 µM at D(3) dopamine receptor [2] and 0.0034 µM on D(2) dopamine receptor.

Consider `COc1ccccc1N1CCNCC1`, for which the Ratio Ki in the assay listed under Homo sapiens was determined as 0.3. Besides, the figures for the Ki at D(3) dopamine receptor [2] and on D(2) dopamine receptor were 2.26 µM and 0.68 µM, respectively.
